Assay results: ChEMBL document CHEMBL4261564, “Studies on enantioselectivity of chiral 4-acetylamino-6-alkyloxy-2-alkylthiopyrimidines acting as antagonists of the human A3 adenosine receptor” (Medchemcomm, 2018)

How the values were obtained:
Adenosine receptor A3 [1] = molecular target: T1, Adenosine receptor A3 (Homo sapiens, UniProt P0DMS8); assay: Displacement of [3H]NECA from recombinant human adenosine A3 receptor expressed in CHO cell membranes measured after 180 mins
T1 sequence (P0DMS8 whole entry): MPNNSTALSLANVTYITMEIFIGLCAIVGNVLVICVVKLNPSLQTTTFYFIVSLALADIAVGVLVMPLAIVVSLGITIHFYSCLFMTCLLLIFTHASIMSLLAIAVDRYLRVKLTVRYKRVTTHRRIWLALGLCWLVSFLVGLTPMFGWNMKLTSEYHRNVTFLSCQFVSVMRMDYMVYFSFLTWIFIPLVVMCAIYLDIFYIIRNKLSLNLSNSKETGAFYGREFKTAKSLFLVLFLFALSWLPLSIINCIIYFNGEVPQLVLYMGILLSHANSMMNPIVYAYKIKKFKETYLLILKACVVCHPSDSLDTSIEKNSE

Adenosine receptor A3 [2] = molecular target: T1, Adenosine receptor A3; assay: Antagonist activity at recombinant human adenosine A3 receptor expressed in CHO cells assessed as reduction in Cl-IB-MECA-induced inhibition of forskolin-stimulated [3H]cAMP accumulation preincubated for 10 mins followed by Cl-IB-MECA addition measured after 30 mins by liquid scintillation counting method; type: functional, cell-based
How it was run: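 A3 AR CHO cells are plated at about 30,000 per well and used 24 h later. They are preincubated 15 min at 37 °C in DMEM containing ADA 1 U/mL and Ro20-1724 20 µM. Compound is added 10 min before Cl-IB-MECA, with 1 µM forskolin present. The reaction is stopped with 0.4 N HCl and neutralised with KOH. cAMP is measured by competitive binding of [3H]cAMP (2 nM) to bovine adrenal binding protein for 150 min at 0 °C, then filtered and counted by scintillation.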

Adenosine receptor A1 = molecular target: T2, Adenosine receptor A1 (Homo sapiens, UniProt P30542); assay: Displacement of [3H]DPCPX from human adenosine A1 receptor expressed in CHO cell membranes after 180 mins
T2 sequence (P30542 whole entry): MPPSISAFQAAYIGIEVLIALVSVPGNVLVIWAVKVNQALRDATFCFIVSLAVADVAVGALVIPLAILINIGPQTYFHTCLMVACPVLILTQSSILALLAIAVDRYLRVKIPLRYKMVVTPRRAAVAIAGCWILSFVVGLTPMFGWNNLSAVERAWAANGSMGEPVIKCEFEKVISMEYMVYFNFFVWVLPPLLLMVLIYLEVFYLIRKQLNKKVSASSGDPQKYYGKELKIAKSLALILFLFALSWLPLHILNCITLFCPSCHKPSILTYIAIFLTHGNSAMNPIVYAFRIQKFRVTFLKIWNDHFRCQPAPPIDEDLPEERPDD
How it was run: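 Membranes (30 µg protein) are incubated with 3 nM [3H]DPCPX at 25 °C in Tris-HCl 50 mM, MgCl2 2 mM, ADA 2 U/mL, pH 7.4. Six test concentrations are used, and nonspecific binding is set with 50 µM R-PIA. The Kd of 3 nM is used for Ki. Values are the mean of at least three experiments, each in duplicate.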

Adenosine receptor A2b = molecular target: T3, Adenosine receptor A2b (Homo sapiens, UniProt P29275); assay: Displacement of [3H]NECA from recombinant human adenosine A2B receptor expressed in CHO cell membranes measured after 180 mins
T3 sequence (P29275 whole entry): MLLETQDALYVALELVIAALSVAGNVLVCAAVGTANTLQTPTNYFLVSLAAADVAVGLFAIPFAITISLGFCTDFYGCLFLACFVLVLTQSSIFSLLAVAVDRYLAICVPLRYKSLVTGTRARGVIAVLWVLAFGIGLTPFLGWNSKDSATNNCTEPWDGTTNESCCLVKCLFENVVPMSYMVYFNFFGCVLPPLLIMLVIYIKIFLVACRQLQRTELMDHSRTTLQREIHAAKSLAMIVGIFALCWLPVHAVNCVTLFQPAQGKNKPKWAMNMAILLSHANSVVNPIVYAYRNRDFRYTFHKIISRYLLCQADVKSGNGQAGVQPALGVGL

Adenosine receptor A2a = Adenosine receptor A2a (Homo sapiens, UniProt P29274); assay: Displacement of [3H]NECA from recombinant human adenosine A2A receptor expressed in CHO cell membranes measured after 90 mins
Sequence of Adenosine receptor A2a (P29274 whole entry): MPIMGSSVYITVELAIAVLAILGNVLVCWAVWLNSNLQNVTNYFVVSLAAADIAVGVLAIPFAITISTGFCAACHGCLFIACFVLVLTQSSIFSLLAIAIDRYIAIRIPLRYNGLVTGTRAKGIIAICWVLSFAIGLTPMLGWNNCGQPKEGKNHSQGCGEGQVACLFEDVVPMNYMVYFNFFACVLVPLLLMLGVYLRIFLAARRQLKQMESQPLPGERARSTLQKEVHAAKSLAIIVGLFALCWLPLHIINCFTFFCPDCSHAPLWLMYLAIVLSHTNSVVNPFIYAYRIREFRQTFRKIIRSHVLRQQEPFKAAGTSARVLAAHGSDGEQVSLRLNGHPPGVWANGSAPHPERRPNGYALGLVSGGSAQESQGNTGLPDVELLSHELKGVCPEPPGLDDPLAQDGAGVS

SMILES | Ki (Adenosine receptor A3 [1]) [nM] | IC50 (Adenosine receptor A3 [2]) [nM] | Ki (Adenosine receptor A1) [nM] | Ki (Adenosine receptor A2b) [nM] | Ki (Adenosine receptor A2a) [nM]
CCCOc1cc(NC(C)=O)nc(S[C@H](C)c2ccccc2)n1 | 737 |  |  |  | 
CC[C@@H](C)Oc1cc(NC(C)=O)nc(SCc2ccccc2)n1 | 1390 |  |  |  | 
CCCOc1cc(NC(C)=O)nc(S[C@@H](C)c2ccccc2)n1 | 440 | 428 |  |  | 
CCCOc1cc(NC(C)=O)nc(SC(C)c2ccccc2)n1 (racemic) | 580 |  | > 1000 | > 1000 | > 1000

Compounds with a lower Ki (Adenosine receptor A3 [1]), results first:

Ki (Adenosine receptor A3 [1]) [nM] | IC50 (Adenosine receptor A3 [2]) [nM] | Ki (Adenosine receptor A1) [nM] | Ki (Adenosine receptor A2b) [nM] | Ki (Adenosine receptor A2a) [nM] | SMILES
0.5 | 7.9 |  |  |  | CCCSc1nc(NC(C)=O)cc(O[C@@H](C)c2ccccc2)n1
183 | 153 |  |  |  | CC[C@H](C)Oc1cc(NC(C)=O)nc(SCc2ccccc2)n1
1.7 |  |  |  |  | CCCSc1nc(NC(C)=O)cc(O[C@H](C)c2ccccc2)n1
0.6 |  | > 1000 | > 1000 | > 1000 | CCCSc1nc(NC(C)=O)cc(OC(C)c2ccccc2)n1 (racemic)
195 |  | > 1000 | > 1000 | > 1000 | CCC(C)Oc1cc(NC(C)=O)nc(SCc2ccccc2)n1 (racemic)
